Measured values reported in ChEMBL document CHEMBL1152645, “Structure-based drug design identifies novel LPA3 antagonists” (Bioorg Med Chem, 2009).
Activity calls are given as the source filed them. No cut-off for these calls is given here.

Tests used:
[1] = target: Lysophosphatidic acid receptor 3 (Homo sapiens) (UniProt Q9UBY5); test: Antagonist activity at LPA3 receptor expressed in rat RH7777 cells assessed as inhibition of LPA-induced calcium response at 10 uM
[2] = target: T1, Lysophosphatidic acid receptor 3 (Homo sapiens) (UniProt Q9UBY5); test: Agonist activity at LPA3 receptor expressed in rat RH7777 cells assessed as effect on intracellular calcium response at 10 uM; type: functional, cell-based
T1 sequence (whole entry): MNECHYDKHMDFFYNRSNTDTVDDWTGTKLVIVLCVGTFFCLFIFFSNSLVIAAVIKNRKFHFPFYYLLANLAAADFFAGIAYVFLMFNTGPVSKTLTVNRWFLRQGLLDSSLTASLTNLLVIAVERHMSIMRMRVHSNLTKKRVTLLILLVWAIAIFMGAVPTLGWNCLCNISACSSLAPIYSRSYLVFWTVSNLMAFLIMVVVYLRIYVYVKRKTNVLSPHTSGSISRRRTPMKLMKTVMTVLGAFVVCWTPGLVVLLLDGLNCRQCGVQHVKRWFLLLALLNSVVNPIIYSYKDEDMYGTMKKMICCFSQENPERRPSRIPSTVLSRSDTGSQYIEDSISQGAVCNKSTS
In short: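 Agonist test: compound (methanol stock diluted in buffer) was applied alone to fura-2-loaded, stably receptor-expressing cells after overnight culture and 4-6 h in serum-free medium. Intracellular Ca2+ was followed as the 520 nm emission ratio at 340/380 nm excitation. Run in quadruplicate.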

[3] = target: T2, Lysophosphatidic acid receptor 3 (Homo sapiens, UniProt Q9UBY5); test: Binding affinity to LPA3
T2 sequence (Q9UBY5 whole entry): T1 sequence (whole entry)

[4] = target: T3, Lysophosphatidic acid receptor 1 (Homo sapiens, UniProt Q92633); test: Antagonist activity at LPA1 receptor expressed in rat RH7777 cells assessed as inhibition of LPA-induced intracellular calcium response; type: functional, cell-based
In short: (§1)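 Cells stably expressing the receptor were plated, cultured overnight, serum-starved for 4-6 h and loaded with fura-2. LPA-induced Ca2+ mobilization was measured as the 520 nm emission ratio at 340/380 nm excitation. Compounds were dissolved in methanol and diluted in buffer. IC50 came from concentration-response curves, with samples in quadruplicate.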

[5] = target: T2, Lysophosphatidic acid receptor 3; test: (§2) Antagonist activity at LPA3 receptor expressed in rat RH7777 cells assessed as inhibition of LPA-induced intracellular calcium response; type: functional, cell-based
In short: as §1

[6] = target: T3, Lysophosphatidic acid receptor 1; test: Binding affinity to LPA1
[7] = target: T1, Lysophosphatidic acid receptor 3 (Homo sapiens); test: as §2; type: functional, cell-based
In short: as §1

[8] = target: T4, Lysophosphatidic acid receptor 5 (Homo sapiens, UniProt Q9H1C0); test: Binding affinity to LPA5
[9] = target: T4, Lysophosphatidic acid receptor 5; test: Antagonist activity at LPA5 receptor expressed in rat RH7777 cells assessed as inhibition of LPA-induced intracellular calcium response; type: functional, cell-based
In short: as §1

T3 sequence (Q92633 whole entry): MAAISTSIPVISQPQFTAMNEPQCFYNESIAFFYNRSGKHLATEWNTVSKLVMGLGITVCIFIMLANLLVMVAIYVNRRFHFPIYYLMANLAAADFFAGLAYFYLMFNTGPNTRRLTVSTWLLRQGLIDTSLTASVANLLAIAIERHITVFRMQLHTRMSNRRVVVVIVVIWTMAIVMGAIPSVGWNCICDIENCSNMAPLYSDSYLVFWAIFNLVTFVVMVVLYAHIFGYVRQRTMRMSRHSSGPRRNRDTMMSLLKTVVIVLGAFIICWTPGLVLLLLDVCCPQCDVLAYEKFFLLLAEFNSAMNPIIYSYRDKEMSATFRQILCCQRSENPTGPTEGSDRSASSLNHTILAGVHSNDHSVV
T4 sequence (Q9H1C0 whole entry): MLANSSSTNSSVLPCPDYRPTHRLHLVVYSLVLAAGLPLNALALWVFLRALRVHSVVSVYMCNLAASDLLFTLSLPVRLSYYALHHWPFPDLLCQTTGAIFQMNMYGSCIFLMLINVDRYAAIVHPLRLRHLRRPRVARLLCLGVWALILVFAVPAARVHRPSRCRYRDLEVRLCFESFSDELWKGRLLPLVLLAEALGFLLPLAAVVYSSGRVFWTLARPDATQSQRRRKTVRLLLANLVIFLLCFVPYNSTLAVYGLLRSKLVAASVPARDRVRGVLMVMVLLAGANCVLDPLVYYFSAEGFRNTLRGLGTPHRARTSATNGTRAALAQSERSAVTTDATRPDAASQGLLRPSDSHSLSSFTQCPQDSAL

Q: How did the inhibition [1] turn out when `O=C(O)CCCN1C(=O)c2ccc(Oc3cccc([N+](=O)[O-])c3)cc2C1=O` was run?
A: The inhibition was 18%.

Q: `O=C(O)CN1C(=O)c2ccc(C(=O)c3cccc([N+](=O)[O-])c3)cc2C1=O` was tested. Which Activity [2] did it give?
A: The Activity was “Active”.

Q: For `O=C1c2ccc(Oc3cccc([N+](=O)[O-])c3)cc2C(=O)N1Cc1cccnc1`, which inhibition [1] is on record?
A: Its inhibition is 38%.

Q: Which inhibition [1] does the source give for `O=C(O)CCCN1C(=O)c2ccc(C(=O)c3cccc([N+](=O)[O-])c3)cc2C1=O` here?
A: The inhibition was 10%.

Q: Which results are given for `Cc1ccc(Oc2ccc3c(c2)C(=O)N(CC(=O)O)C3=O)cc1`?
A: Ki [3]: 1080 nM; IC50 [4]: 609 nM; IC50 [5]: 2990 nM; Ki [6]: 311 nM

Q: `O=C(O)c1ccccc1N1C(=O)c2ccc(Oc3ccc([N+](=O)[O-])cc3)cc2C1=O` was tested. Which inhibition [1] did it give?
A: Its inhibition is 38%.

Q: For `O=C(O)c1cc(C(=O)O)cc(N2C(=O)c3ccc(Oc4cccc([N+](=O)[O-])c4)cc3C2=O)c1`, which inhibition [1] is on record?
A: The inhibition was 43%.

Q: With `O=C(O)COc1ccc(N2C(=O)c3ccc(Oc4cccc([N+](=O)[O-])c4)cc3C2=O)cc1` as the compound, how does the Activity [2] read?
A: The Activity was “Active”.

Q: `CC(=O)c1ccc(NC(=O)c2cccc(N3C(=O)c4ccc([N+](=O)[O-])cc4C3=O)c2)cc1` was tested. Which inhibition [1] did it give?
A: Its inhibition is 18%.

Q: With `O=C(O)CN1C(=O)c2ccc(Oc3cccc([N+](=O)[O-])c3)cc2C1=O` as the compound, how does the Imax [7] read?
A: The Imax was 50%.

Q: Which inhibition [1] does the source give for `Cc1c(C(=O)O)cccc1N1C(=O)c2ccc(Oc3cccc([N+](=O)[O-])c3)cc2C1=O` here?
A: Its inhibition is 42%.

Q: Which Activity [2] does the source give for `CC(=O)COc1ccc(NC(=O)CN2C(=O)c3ccc([N+](=O)[O-])cc3C2=O)cc1` here?
A: Its Activity is “Active”.

Q: Which results are given for `O=C(O)c1ccc2c(c1)C(=O)N(c1cccc(Oc3ccc([N+](=O)[O-])cc3)c1)C2=O`?
A: Ki [3]: 230 nM; IC50 [4]: 94 nM; inhibition [1]: 82%; Ki [8]: 292 nM; IC50 [5]: 752 nM; Ki [6]: 48 nM; IC50 [9]: 463 nM
